The source of these data is ChEMBL document CHEMBL4819066, “Repurposing primaquine as a polyamine conjugate to become an antibiotic adjuvant” (Bioorg Med Chem, 2021).

The subject of test [1] is Pseudomonas aeruginosa. In words: Antibacterial activity against Pseudomonas aeruginosa ATCC 27853 assessed as reduction in microbial growth after 18 hrs by resazurin dye based assay. It is filed as functional. In short, it runs like this:
(§1)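 Bacteria grown overnight at 37 °C in LB, NB or MHB, diluted 40-fold into MHB and grown 1.5-2 h to mid-log phase. Inoculum 5 × 10^5 CFU/mL (final), 2-fold serial dilutions, final range 0.008-32 µg/mL, in duplicate. […] Colistin as positive control, Z'-factor >0.4 for plate QC.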
(Resazurin is reduced to fluorescent resorufin, in cell work by metabolically active cells.)

Test [2] relates to Cryptococcus neoformans. Kind of test: Antifungal activity against Cryptococcus neoformans ATCC 208821 assessed as reduction in microbial growth after 36 hrs by resazurin dye based assay. It is filed as functional. The essentials:
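Yeast grown 3 days on YPD agar at 30 °C and diluted in YNB broth to 2.5 × 10^3 CFU/mL. Compounds at 0.008-32 µg/mL final, 2-fold dilutions, in duplicate. After 36 h at 35 °C without shaking, resazurin added at 0.006% final for a further 3 h; MIC read as absorbance at OD570-600. Fluconazole as positive control.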

Test [3] relates to Staphylococcus aureus. In words: Antibacterial activity against methicillin-resistant Staphylococcus aureus ATCC 43300 assessed as reduction in microbial growth after 18 hrs by resazurin dye based assay. It is filed as functional. The essentials:
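Overnight culture at 37 °C, diluted 40-fold in MHB and grown 1.5-2 h to mid-log. Inoculum 5 × 10^5 CFU/mL. Two-fold serial dilutions, final 0.008-32 µg/mL, in duplicate. […] Vancomycin served as the Gram-positive standard.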

The test system of test [4] is Candida albicans. Kind of test: Antifungal activity against Candida albicans ATCC 90028 assessed as reduction in microbial growth after 36 hrs by absorbance at OD530. To be noted: ATCC 90028, 36 h.
The subject of test [5] is Pseudomonas aeruginosa. In words: Potentiation of doxycycline-induced antibacterial activity against Pseudomonas aeruginosa ATCC 27853 assessed as complete reduction in visible microbial growth after 18 hrs in presence of 4.5 uM doxycycline by two fold serial dilution method. The test is classed as functional. The essentials: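 Adjuvant test by broth dilution: inoculum 5 × 10^5 CFU in 200 µL MHB. Two-fold serial dilutions of each derivative were given with doxycycline fixed at 2 µg/mL. After 18 h at 37 °C, the value recorded was the lowest adjuvant concentration giving complete absence of visible growth. Three independent repeats.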

The test system of test [6] is Escherichia coli. In words: Antibacterial activity against Escherichia coli ATCC 25922 assessed as reduction in microbial growth after 18 hrs by resazurin dye based assay. The test is classed as functional. The essentials:
as §1

Test [7] deals with Acinetobacter baumannii. In words: Antibacterial activity against Acinetobacter baumannii ATCC 19606 assessed as reduction in microbial growth after 18 hrs by resazurin dye based assay. The test is classed as functional. Conditions: ATCC 19606 = CIP 70.34 = JCM 6841. The essentials:
as §1

In test [8] the test system is Klebsiella pneumoniae. In words: Antibacterial activity against Klebsiella pneumoniae ATCC 700603 assessed as reduction in microbial growth after 18 hrs by resazurin dye based assay. The test is classed as functional. The essentials:
as §1

Take `O=C(CCC(=O)Nc1cccc2cccnc12)NCCCNCCCCNCCCNC(=O)CCC(=O)Nc1cccc2cccnc12`: the MIC – broadly, the smallest concentration in the dilution series that meets the test's criterion for growth inhibition – was > 36.2 µM in test [1]; > 36.2 µM in test [2]; > 36.2 µM in test [3]; > 36.2 µM in test [4]; 566 µM in test [5]; > 36.2 µM in test [6]. Moreover, the MIC in test [7] and in test [8] was > 36.2 µM in each case.
Regarding `COc1cc(NC(=O)CCC(=O)NCCCNCCCCNCCCNC(=O)CCC(=O)Nc2cc(OC)cc3cccnc23)c2ncccc2c1`, the MIC in test [1] is > 33.9 µM; in test [2] it was > 33.9 µM; in test [3] it was > 33.9 µM; in test [4], > 33.9 µM; in test [5], 200 µM; in test [6] it was > 33.9 µM. Further, the MIC in test [7] and in test [8] was > 33.9 µM in each case.
With `O=C(CCC(=O)NCc1cccnc1)NCCCNCCCCCCCCCCNCCCNC(=O)CCC(=O)NCc1cccnc1`, the MIC in test [1] is > 35.8 µM; in test [2] it was > 35.8 µM; in test [3] it was > 35.8 µM; in test [4], > 35.8 µM; in test [5] it was 559 µM; in test [6], > 35.8 µM. Besides, the MIC in test [7] and in test [8] was > 35.8 µM each time.
With `O=C(CCC(=O)Nc1ccc2ncccc2c1)NCCCNCCCCNCCCNC(=O)CCC(=O)Nc1ccc2ncccc2c1`, the MIC was > 36.2 µM in test [1]; > 36.2 µM in test [2]; > 36.2 µM in test [3]; > 36.2 µM in test [4]; 566 µM in test [5]; > 36.2 µM in test [6]. Also, the MIC in test [7] and in test [8] was > 36.2 µM throughout.
As for `COc1cc(NC(=O)CCC(=O)NCCCNCCCCCCNCCCNC(=O)CCC(=O)Nc2cc(OC)cc3cccnc23)c2ncccc2c1`, the MIC in test [1] was > 33 µM; in test [2], > 33 µM; in test [3], > 33 µM; in test [4], > 33 µM; in test [5] it was 300 µM; in test [6], > 33 µM. In addition, the MIC in test [7] and in test [8] was > 33 µM in each case.
Take `O=C(CCC(=O)NCc1cccnc1)NCCCNCCCCNCCCNC(=O)CCC(=O)NCc1cccnc1`: the MIC is > 39.5 µM in test [1]; > 39.5 µM in test [2]; > 39.5 µM in test [3]; > 39.5 µM in test [4]; 617 µM in test [5]; > 39.5 µM in test [6]. Also, the MIC in test [7] and in test [8] was > 39.5 µM in each case.
For `O=C(CCC(=O)Nc1cccc2cccnc12)NCCCNCCCCCCCCNCCCNC(=O)CCC(=O)Nc1cccc2cccnc12`, the MIC was > 34.1 µM in test [1]; > 34.1 µM in test [2]; > 34.1 µM in test [3]; > 34.1 µM in test [4]; 200 µM in test [5]; > 34.1 µM in test [6]. Besides, the MIC in test [7] and in test [8] was > 34.1 µM in each case.
As to `CN[C@H](CC(C)C)C(=O)N[C@H]1C(=O)N[C@@H](CC(N)=O)C(=O)N[C@H]2C(=O)N[C@H]3C(=O)N[C@H](C(=O)N[C@H](C(=O)O)c4cc(O)cc(O)c4-c4cc3ccc4O)[C@H](O)c3ccc(c(Cl)c3)Oc3cc2cc(c3O[C@@H]2O[C@H](CO)[C@@H](O)[C@H](O)[C@H]2O[C@H]2C[C@](C)(N)[C@H](O)[C@H](C)O2)Oc2ccc(cc2Cl)[C@H]1O` [VANCOMYCIN], in test [3], the MIC came to 0.7 µM.
As for `O=C(CCC(=O)Nc1cccc2cccnc12)NCCCNCCCCCCCNCCCNC(=O)CCC(=O)Nc1cccc2cccnc12`, the MIC in test [1] is > 34.6 µM; in test [2], > 34.6 µM; in test [3] it was > 34.6 µM; in test [4], > 34.6 µM; in test [5] it was 200 µM; in test [6] it was > 34.6 µM. Further, the MIC in test [7] and in test [8] was > 34.6 µM in each case.
As for `O=C(CCC(=O)Nc1ccc2ncccc2c1)NCCCNCCCCCCCCCCNCCCNC(=O)CCC(=O)Nc1ccc2ncccc2c1`, the MIC was > 33.1 µM in test [1]; > 33.1 µM in test [2]; > 33.1 µM in test [3]; > 33.1 µM in test [4]; 517 µM in test [5]; > 33.1 µM in test [6]. Besides, the MIC in test [7] and in test [8] was > 33.1 µM each time.
As to `O=C(CCC(=O)NCc1ccccn1)NCCCNCCCCNCCCNC(=O)CCC(=O)NCc1ccccn1`, the MIC in test [1] was > 39.5 µM; in test [2] it was > 39.5 µM; in test [3] it was > 39.5 µM; in test [4], > 39.5 µM; in test [5] it was 617 µM; in test [6] it was > 39.5 µM. The MIC in test [7] and in test [8] was > 39.5 µM in each case.
`OC(Cn1cncn1)(Cn1cncn1)c1ccc(F)cc1F` [FLUCONAZOLE]: the figures for the MIC in test [2] and in test [4] were 26 µM and 0.4 µM, respectively.
In the case of `O=C(CCC(=O)Nc1cccc2cccnc12)NCCCNCCCCCCNCCCNC(=O)CCC(=O)Nc1cccc2cccnc12`, the MIC in test [1] was > 35.1 µM; in test [2], > 35.1 µM; in test [3] it was 17.6 µM; in test [4] it was > 35.1 µM; in test [5], 100 µM; in test [6], > 35.1 µM. Also, the MIC in test [7] and in test [8] was > 35.1 µM each time.
Regarding COLISTIN, the MIC in test [1] came to 0.2 µM; in test [6] it was 0.1 µM; in test [7], 0.2 µM; in test [8], 0.2 µM.
On to `COc1cc(NC(=O)CCC(=O)NCCCNCCCCCCCNCCCNC(=O)CCC(=O)Nc2cc(OC)cc3cccnc23)c2ncccc2c1`, for which the MIC in test [1] was > 32.5 µM; in test [2], > 32.5 µM; in test [3], > 32.5 µM; in test [4] it was > 32.5 µM; in test [5] it was 300 µM; in test [6], > 32.5 µM. Also, the MIC in test [7] and in test [8] was > 32.5 µM in each case.
`O=C(CCC(=O)NCc1ccccn1)NCCCNCCCCCCCCCCNCCCNC(=O)CCC(=O)NCc1ccccn1`: the MIC in test [1] is > 35.8 µM; in test [2], > 35.8 µM; in test [3], > 35.8 µM; in test [4], > 35.8 µM; in test [5] it was 559 µM; in test [6], > 35.8 µM. The MIC in test [7] and in test [8] was > 35.8 µM in each case.
Turning to `O=C(CCC(=O)Nc1ccc2ccccc2n1)NCCCNCCCCNCCCNC(=O)CCC(=O)Nc1ccc2ccccc2n1`, the MIC in test [1] was > 36.2 µM; in test [2] it was > 36.2 µM; in test [3], > 36.2 µM; in test [4] it was > 36.2 µM; in test [5], 566 µM; in test [6], > 36.2 µM. Moreover, the MIC in test [7] and in test [8] was > 36.2 µM throughout.
Take `O=C(CCC(=O)Nc1ccc2ccccc2n1)NCCCNCCCCCCCCCCNCCCNC(=O)CCC(=O)Nc1ccc2ccccc2n1`: the MIC in test [1] was > 33.1 µM; in test [2], > 33.1 µM; in test [3] it was > 33.1 µM; in test [4], > 33.1 µM; in test [5] it was 517 µM; in test [6], > 33.1 µM. Moreover, the minimum inhibitory concentration (MIC) in test [7] and in test [8] was > 33.1 µM each time.
As for `COc1cc(NC(=O)CCC(=O)NCCCNCCCCCCCCNCCCNC(=O)CCC(=O)Nc2cc(OC)cc3cccnc23)c2ncccc2c1`, the MIC in test [1] was > 32 µM; in test [2], > 32 µM; in test [3], > 32 µM; in test [4], > 32 µM; in test [5] it was 300 µM; in test [6], > 32 µM. Further, the MIC in test [7] and in test [8] was > 32 µM throughout.
Turning to `O=C(CCC(=O)Nc1cccc2ncccc12)NCCCNCCCCCCCCCCNCCCNC(=O)CCC(=O)Nc1cccc2ncccc12`, the MIC in test [1] is > 33.1 µM; in test [2], > 33.1 µM; in test [3], > 33.1 µM; in test [4], > 33.1 µM; in test [5], 517 µM; in test [6], > 33.1 µM. Further, the MIC in test [7] and in test [8] was > 33.1 µM throughout.
As to `C[C@H]1c2cccc(O)c2C(=O)C2=C(O)[C@]3(O)C(=O)C(C(N)=O)=C(O)[C@@H](N(C)C)[C@@H]3[C@@H](O)[C@@H]21` [DOXYCYCLINE], the MIC in test [1] is > 45 µM.
In the case of `COc1cc(NC(=O)CCC(=O)NCCCNCCCCCCCCCCNCCCNC(=O)CCC(=O)Nc2cc(OC)cc3cccnc23)c2ncccc2c1`, the MIC was > 31.2 µM in test [1]; > 31.2 µM in test [2]; 3.9 µM in test [3]; > 31.2 µM in test [4]; 300 µM in test [5]; > 31.2 µM in test [6]. Besides, the MIC in test [7] and in test [8] was > 31.2 µM each time.
